In ChEMBL document CHEMBL1149102, “De novo design, synthesis, and pharmacology of alpha-melanocyte stimulating hormone analogues derived from somatostatin by a hybrid approach” (J Med Chem, 2004):
Blank lines part the entries; values can stand above or below the compound they belong to.

Tests used:
Melanocortin receptor 4 [1] = biological target: T1, Melanocortin receptor 4 (Mus musculus, UniProt P56450); assay: Effective concentration for maximum agonist response towards mouse melanocortin 4 receptor (MC4R); No activity up to 10^-5 M; format: functional
Outline: (§1)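 Cells stably expressing wild-type mouse (MC3R: rat) melanocortin receptor, transfected with 4 μg CRE/β-galactosidase reporter; 5000–15 000 cells plated, incubated overnight. At 48 h post-transfection, stimulated 6 h in DMEM with 0.1 mg/mL BSA and 0.1 mM IBMX; forskolin 10^-4 M reference.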

Melanocortin receptor 5 [2] = biological target: T2, Melanocortin receptor 5 (Mus musculus, UniProt P41149); assay: Effective concentration for maximum agonist response towards mouse melanocortin 5 receptor (MC5R); No activity up to 10^-5 M; format: functional; outline: as §1
[3] = biological target: T3, Melanocyte-stimulating hormone receptor (Mus musculus, UniProt Q01727); assay: Effective concentration for maximum agonist response towards mouse melanocortin 1 receptor (MC1R); No activity up to 10^-5 M; format: functional; outline: as §1
Melanocortin receptor 3 [4] = biological target: T4, Melanocortin receptor 3 (Rattus norvegicus, UniProt P32244); assay: Effective concentration for maximum agonist response towards rat melanocortin 3 receptor (MC3R); No activity up to 10e-5 M; format: functional; outline: as §1
[5] = tested on: melanocyte-stimulating hormone receptor (Rana pipiens); assay: Maximum agonist response for frog skin melanocortin 1 receptor (MC1R); No activity up to 10^-5M
[6] = tested on: melanocyte-stimulating hormone receptor (Rana pipiens); assay: Inhibition of 1 nM alpha melanocortin stimulating hormone from frog skin; No activity up to 10^-5 M.
Melanocortin receptor 5 [7] = biological target: T2, Melanocortin receptor 5; assay: Maximum agonist response for mouse melanocortin 5 receptor (MC5R); format: functional; outline: as §1
[8] = biological target: T3, Melanocyte-stimulating hormone receptor; assay: Maximal agonist response of mouse melanocortin 1 receptor (MC1R); format: functional; outline: as §1
Melanocortin receptor 3 [9] = biological target: T4, Melanocortin receptor 3; assay: Maximal agonist response at rat melanocortin 3 receptor (MC3R); format: functional; outline: as §1
[10] = tested on: Melanocortin receptor 1 (Rana pipiens); assay: Inhibition of 1 nM alpha melanocortin stimulating hormone (MSH) from frog skin; antagonist
Melanocortin receptor 4 [11] = biological target: T1, Melanocortin receptor 4; assay: Effective concentration for maximum agonist response towards mouse melanocortin 4 receptor; format: functional; outline: as §1

T1 sequence (P56450 whole entry): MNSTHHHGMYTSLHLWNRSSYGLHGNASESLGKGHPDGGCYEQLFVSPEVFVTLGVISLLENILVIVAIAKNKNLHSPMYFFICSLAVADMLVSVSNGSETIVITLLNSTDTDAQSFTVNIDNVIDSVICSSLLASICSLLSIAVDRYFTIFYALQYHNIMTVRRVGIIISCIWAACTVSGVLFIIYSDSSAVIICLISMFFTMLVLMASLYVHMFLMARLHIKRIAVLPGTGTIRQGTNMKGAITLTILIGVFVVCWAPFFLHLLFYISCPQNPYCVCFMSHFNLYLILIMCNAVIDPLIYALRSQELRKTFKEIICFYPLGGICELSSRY
T3 sequence (Q01727 whole entry): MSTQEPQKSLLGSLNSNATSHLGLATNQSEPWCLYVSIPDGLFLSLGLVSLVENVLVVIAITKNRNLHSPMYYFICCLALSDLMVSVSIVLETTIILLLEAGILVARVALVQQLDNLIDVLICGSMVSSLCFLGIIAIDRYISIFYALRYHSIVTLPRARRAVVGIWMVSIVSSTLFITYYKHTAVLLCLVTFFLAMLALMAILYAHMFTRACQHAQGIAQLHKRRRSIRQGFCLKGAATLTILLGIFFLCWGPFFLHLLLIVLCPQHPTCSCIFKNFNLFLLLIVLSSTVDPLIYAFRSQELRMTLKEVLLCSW
T2 sequence (P41149 whole entry): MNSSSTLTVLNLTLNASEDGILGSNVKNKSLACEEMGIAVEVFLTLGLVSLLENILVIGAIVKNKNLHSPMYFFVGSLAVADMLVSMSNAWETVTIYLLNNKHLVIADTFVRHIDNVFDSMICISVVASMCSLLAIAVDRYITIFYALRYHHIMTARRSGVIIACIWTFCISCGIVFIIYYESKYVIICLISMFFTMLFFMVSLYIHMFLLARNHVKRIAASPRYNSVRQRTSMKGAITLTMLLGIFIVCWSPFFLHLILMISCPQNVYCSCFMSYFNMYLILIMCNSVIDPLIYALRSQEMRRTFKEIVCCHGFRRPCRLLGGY
T4 sequence (P32244 whole entry): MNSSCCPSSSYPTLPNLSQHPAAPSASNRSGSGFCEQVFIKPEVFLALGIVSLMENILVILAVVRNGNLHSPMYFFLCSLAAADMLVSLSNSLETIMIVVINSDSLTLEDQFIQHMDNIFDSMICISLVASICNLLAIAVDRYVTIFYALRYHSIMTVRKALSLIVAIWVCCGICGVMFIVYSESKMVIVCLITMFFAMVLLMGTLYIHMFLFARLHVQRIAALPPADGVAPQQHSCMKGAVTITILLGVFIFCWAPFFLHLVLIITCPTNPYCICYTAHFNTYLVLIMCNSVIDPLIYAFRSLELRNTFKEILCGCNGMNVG

EC50 (Melanocortin receptor 4 [1]): Not Active
EC50 (Melanocortin receptor 5 [2]): Not Active
EC50 [3]: Not Active
EC50 (Melanocortin receptor 3 [4]): Not Active
EC50 [5]: Not Active
Compound: C[C@H](O)[C@@H](NC(=O)[C@H]1CSSC[C@H](NC(=O)[C@@H](N)Cc2ccccc2)C(=O)N[C@@H](Cc2c[nH]cn2)C(=O)N2Cc3ccccc3C[C@H]2C(=O)N[C@@H](CCCN=C(N)N)C(=O)N[C@H](Cc2c[nH]c3ccccc23)C(=O)N1)C(N)=O

EC50 [5]: Not Active
IC50 [6]: Not Active
Compound: C[C@@H](O)[C@H](NC(=O)[C@@H]1CSSC[C@H](NC(=O)[C@H](N)Cc2ccccc2)C(=O)N[C@@H](Cc2c[nH]cn2)C(=O)N[C@@H](Cc2ccc(I)cc2)C(=O)N[C@@H](CCCN=C(N)N)C(=O)N[C@H](Cc2c[nH]c3ccccc23)C(=O)N1)C(N)=O

EC50 (Melanocortin receptor 4 [1]): Not Active
EC50 (Melanocortin receptor 5 [7]): 46 nM
EC50 [8]: 490 nM
EC50 (Melanocortin receptor 3 [9]): 59 nM
IC50 [10]: Antagonist
EC50 [5]: Not Active
Compound: C[C@@H](O)[C@H](NC(=O)[C@H]1CSSC(C)(C)[C@H](NC(=O)[C@H](N)Cc2ccccc2)C(=O)N[C@@H](Cc2c[nH]cn2)C(=O)N[C@@H](Cc2ccccc2)C(=O)N[C@@H](CCCN)C(=O)N[C@H](Cc2c[nH]c3ccccc23)C(=O)N1)C(N)=O

IC50 [6]: Not Active
Compound: C[C@@H](O)[C@H](NC(=O)[C@@H]1CSSC[C@H](NC(=O)[C@H](N)Cc2ccccc2)C(=O)N[C@@H](Cc2c[nH]cn2)C(=O)N[C@@H](Cc2ccc(F)cc2)C(=O)N[C@@H](CCCN=C(N)N)C(=O)N[C@H](Cc2c[nH]c3ccccc23)C(=O)N1)C(N)=O

EC50 [5]: Not Active
IC50 [6]: Not Active
Compound: C[C@@H](O)[C@H](NC(=O)[C@@H]1CSSC[C@@H](NC(=O)[C@H](N)Cc2ccccc2)C(=O)N[C@@H](Cc2c[nH]cn2)C(=O)N[C@@H](Cc2ccc3ccccc3c2)C(=O)N[C@@H](CCCN=C(N)N)C(=O)N[C@H](Cc2c[nH]c3ccccc23)C(=O)N1)C(N)=O

EC50 (Melanocortin receptor 3 [9]): 0.23 nM
Compound: C[C@@H](O)[C@H](NC(=O)[C@H]1CCCCNC(=O)C[C@H](NC(=O)[C@@H](N)Cc2ccccc2)C(=O)N[C@@H](Cc2cnc[nH]2)C(=O)N[C@H](Cc2ccccc2)C(=O)N[C@@H](CCCNC(=N)N)C(=O)N[C@H](Cc2c[nH]c3ccccc23)C(=O)N1)C(N)=O

IC50 [6]: Not Active
Compound: C[C@@H](O)[C@H](NC(=O)[C@@H]1CSSC[C@H](NC(=O)[C@H](N)Cc2ccccc2)C(=O)N[C@@H](Cc2c[nH]cn2)C(=O)N[C@@H](Cc2cccc3ccccc23)C(=O)N[C@@H](CCCN=C(N)N)C(=O)N[C@H](Cc2c[nH]c3ccccc23)C(=O)N1)C(N)=O

IC50 [6]: Not Active
Compound: C[C@@H](O)[C@H](NC(=O)[C@@H]1CCSSC[C@H](NC(=O)[C@H](N)Cc2ccccc2)C(=O)N[C@@H](Cc2c[nH]cn2)C(=O)N[C@H](Cc2ccccc2)C(=O)N[C@@H](CCCN=C(N)N)C(=O)N[C@@H](Cc2c[nH]c3ccccc23)C(=O)N1)C(N)=O

EC50 [5]: Not Active
Compound: C[C@@H](O)[C@H](NC(=O)[C@H]1NC(=O)[C@H](Cc2c[nH]c3ccccc23)NC(=O)[C@H](CCCN=C(N)N)NC(=O)[C@@H](Cc2c[nH]c3ccccc23)NC(=O)[C@H](Cc2ccccc2)NC(=O)[C@@H](NC(=O)[C@H](N)Cc2ccccc2)CSSC1(C)C)C(N)=O

EC50 (Melanocortin receptor 3 [9]): 75 nM
Compound: C[C@@H](O)[C@H](NC(=O)[C@H]1CCSSC[C@H](NC(=O)[C@@H](N)Cc2ccccc2)C(=O)N[C@@H](Cc2cnc[nH]2)C(=O)N[C@H](Cc2ccccc2)C(=O)N[C@@H](CCCNC(=N)N)C(=O)N[C@H](Cc2c[nH]c3ccccc23)C(=O)N1)C(N)=O

EC50 [5]: Not Active
Compound: C[C@@H](O)[C@H](NC(=O)[C@H]1NC(=O)[C@H]([C@@H](C)O)NC(=O)[C@H](CCCN=C(N)N)NC(=O)[C@@H](Cc2c[nH]c3ccccc23)NC(=O)[C@H](Cc2ccc(I)cc2)NC(=O)[C@@H](NC(=O)[C@H](N)Cc2ccccc2)CSSC1(C)C)C(N)=O

IC50 [6]: Not Active
Compound: C[C@@H](O)[C@H](NC(=O)[C@H]1CSSC[C@H](NC(=O)[C@@H](N)Cc2ccccc2)C(=O)N[C@@H](Cc2c[nH]cn2)C(=O)N[C@H](Cc2ccccc2)C(=O)N[C@@H](CCCN=C(N)N)C(=O)N[C@H](Cc2c[nH]c3ccccc23)C(=O)N1)C(N)=O

EC50 (Melanocortin receptor 4 [11]): 20 nM
EC50 (Melanocortin receptor 5 [7]): 0.14 nM
EC50 [8]: 6.9 nM
Compound: C[C@@H](O)[C@H](NC(=O)[C@H]1NC(=O)[C@H](Cc2c[nH]c3ccccc23)NC(=O)[C@H](CCCNC(=N)N)NC(=O)[C@@H](Cc2ccccc2)NC(=O)[C@H](Cc2cnc[nH]2)NC(=O)[C@@H](NC(=O)[C@H](N)Cc2ccccc2)CSSC1(C)C)C(N)=O

IC50 [6]: Not Active
Compound: C[C@@H](O)[C@H](NC(=O)[C@@H]1CSSC[C@H](NC(=O)[C@H](N)Cc2ccccc2)C(=O)N[C@@H](Cc2c[nH]cn2)C(=O)N[C@H](Cc2ccc(Cl)cc2)C(=O)N[C@@H](CCCN=C(N)N)C(=O)N[C@@H](Cc2c[nH]c3ccccc23)C(=O)N1)C(N)=O

EC50 [5]: Not Active
Compound: C[C@@H](O)[C@H](NC(=O)[C@H]1NC(=O)[C@H](Cc2c[nH]c3ccccc23)NC(=O)[C@H](CCCN=C(N)N)NC(=O)[C@@H](Cc2c[nH]c3ccccc23)NC(=O)[C@H](Cc2ccc(O)cc2)NC(=O)[C@@H](NC(=O)[C@H](N)Cc2ccccc2)CSSC1(C)C)C(N)=O

EC50 [5]: Not Active
IC50 [6]: Not Active
Compound: C[C@@H](O)[C@H](NC(=O)[C@H]1NC(=O)[C@H]([C@@H](C)O)NC(=O)[C@H](CCCN=C(N)N)NC(=O)[C@@H](Cc2ccccc2)NC(=O)[C@H](Cc2ccccc2)NC(=O)[C@@H](NC(=O)[C@H](N)Cc2ccccc2)CSSC1(C)C)C(N)=O

IC50 [6]: Not Active
Compound: C[C@@H](O)[C@H](NC(=O)[C@H]1NC(=O)[C@H](Cc2c[nH]c3ccccc23)NC(=O)[C@H](CCCN=C(N)N)NC(=O)[C@@H](Cc2ccccc2)NC(=O)[C@H](Cc2c[nH]cn2)NC(=O)[C@@H](NC(=O)[C@H](N)Cc2ccccc2)CSSC1(C)C)C(N)=O

EC50 [5]: Not Active
Compound: C[C@@H](O)[C@H](NC(=O)[C@H]1NC(=O)[C@H](CO)NC(=O)[C@H](CCCN=C(N)N)NC(=O)[C@@H](Cc2c[nH]c3ccccc23)NC(=O)[C@H](Cc2ccc(O)cc2)NC(=O)[C@@H](NC(=O)[C@H](N)Cc2ccccc2)CSSC1(C)C)C(N)=O

EC50 (Melanocortin receptor 4 [11]): 0.38 nM
EC50 (Melanocortin receptor 5 [7]): 0.074 nM
EC50 [8]: 0.047 nM
Compound: C[C@@H](O)[C@H](NC(=O)[C@@H]1CCCCNC(=O)C[C@H](NC(=O)[C@H](N)Cc2ccccc2)C(=O)N[C@@H](Cc2cnc[nH]2)C(=O)N[C@H](Cc2ccccc2)C(=O)N[C@@H](CCCNC(=N)N)C(=O)N[C@@H](Cc2c[nH]c3ccccc23)C(=O)N1)C(N)=O

EC50 [5]: Not Active
Compound: C[C@@H](O)[C@H](NC(=O)[C@@H]1NC(=O)[C@H](Cc2c[nH]c3ccccc23)NC(=O)[C@H](CCCN=C(N)N)NC(=O)[C@H](Cc2c[nH]c3ccccc23)NC(=O)[C@H](Cc2ccccc2)NC(=O)[C@@H](NC(=O)[C@H](N)Cc2ccccc2)CSSC1(C)C)C(N)=O

EC50 (Melanocortin receptor 4 [11]): 0.2 nM
EC50 (Melanocortin receptor 5 [7]): 0.1 nM
EC50 [8]: 0.23 nM
EC50 (Melanocortin receptor 3 [9]): 0.23 nM
IC50 [6]: Not Active
Compound: C[C@@H](O)[C@H](NC(=O)[C@H]1CSSC[C@H](NC(=O)[C@H](N)Cc2ccccc2)C(=O)N[C@H](Cc2cnc[nH]2)C(=O)N[C@H](Cc2ccccc2)C(=O)N[C@@H](CCCNC(=N)N)C(=O)N[C@H](Cc2c[nH]c3ccccc23)C(=O)N1)C(N)=O

EC50 (Melanocortin receptor 3 [9]): 64 nM
Compound: C[C@@H](O)[C@H](NC(=O)[C@@H]1NC(=O)[C@@H](Cc2c[nH]c3ccccc23)NC(=O)[C@H](CCCNC(=N)N)NC(=O)[C@@H](Cc2ccccc2)NC(=O)[C@@H](Cc2cnc[nH]2)NC(=O)[C@@H](NC(=O)[C@H](N)Cc2ccccc2)CSSC1(C)C)C(N)=O

EC50 (Melanocortin receptor 4 [11]): 1.4 nM
EC50 (Melanocortin receptor 5 [7]): 0.12 nM
EC50 [8]: 1.5 nM
EC50 (Melanocortin receptor 3 [9]): 3 nM
IC50 [6]: Not Active
Compound: C[C@@H](O)[C@H](NC(=O)[C@H]1CSSC[C@H](NC(=O)[C@H](N)Cc2ccccc2)C(=O)N[C@@H](Cc2c[nH]cn2)C(=O)N[C@@H](Cc2ccccc2)C(=O)N[C@@H](CCCN=C(N)N)C(=O)N[C@H](Cc2c[nH]c3ccccc23)C(=O)N1)C(N)=O

EC50 (Melanocortin receptor 4 [11]): 51 nM
EC50 (Melanocortin receptor 5 [7]): 2.2 nM
EC50 [8]: 5.1 nM
Compound: C[C@@H](O)[C@H](NC(=O)[C@@H]1CCSSC[C@H](NC(=O)[C@H](N)Cc2ccccc2)C(=O)N[C@@H](Cc2cnc[nH]2)C(=O)N[C@H](Cc2ccccc2)C(=O)N[C@@H](CCCNC(=N)N)C(=O)N[C@@H](Cc2c[nH]c3ccccc23)C(=O)N1)C(N)=O

IC50 [6]: Not Active
Compound: C[C@@H](O)[C@H](NC(=O)[C@@H]1CCCCNC(=O)C[C@H](NC(=O)[C@H](N)Cc2ccccc2)C(=O)N[C@@H](Cc2c[nH]cn2)C(=O)N[C@H](Cc2ccccc2)C(=O)N[C@@H](CCCN=C(N)N)C(=O)N[C@@H](Cc2c[nH]c3ccccc23)C(=O)N1)C(N)=O

EC50 (Melanocortin receptor 4 [11]): 0.67 nM
EC50 (Melanocortin receptor 5 [7]): 0.11 nM
EC50 [8]: 0.37 nM
EC50 (Melanocortin receptor 3 [9]): 7.3 nM
Compound: C[C@H](O)[C@@H](NC(=O)[C@H]1CSSC[C@H](NC(=O)[C@H](N)Cc2ccccc2)C(=O)N[C@@H](Cc2cnc[nH]2)C(=O)N[C@@H](Cc2ccc(Cl)cc2)C(=O)N[C@@H](CCCNC(=N)N)C(=O)N[C@H](Cc2c[nH]c3ccccc23)C(=O)N1)C(N)=O
